This passage reports viability, differential viability (reversal) and inhibition results from PubChem BioAssay.

SMILES strings stand for the structures. Activity calls are given as the source filed them.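 The calls were made as follows, unless noted: active = viability at or under a set limit in both replicates, limit being median viability minus 3 SD (cut at about 48% in these data, passing the limit was not always enough); inconclusive = at or under the limit in just one replicate; inactive = at or above the limit in both replicates.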

Broadly, the viability is a read-out of living cells in per cent, often relative to untreated cells. A word on the inhibition: it is the relative decrease from the control value, in per cent.

Assay [1] can be described thus: reduced viability of SK-BR-3 breast cancer cells – cell-based, 24 h, human, pilot screen (AID 572;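 active = viability at or below 10% of carrier control in both of two separate runs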;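 also: compound exposure lasted between 18 and 24 h rather than exactly 24 h; 100% = carrier-treated control wells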). Particulars: SK-BR-3 viability, CellTiter-Glo luminescence, at 10 µM, stronger effect = lower value. (ATP-based viability assays read luminescence as a measure of living cells.)
A short description of assay [2]: HUVEC growth inhibition – cell-based, human, primary screen (AID 575;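 active = viability at or below 30% in both replicate assays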;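 also: 100% = median of untreated cell wells with 0.1% DMSO on each plate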). Particulars: HUVEC proliferation, CellTiter-Glo luminescence, 72 h; at 10 µM; stronger effect = lower value. A digest of the protocol: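 System – primary HUVEC, no more than 12 passages · Medium – Low-serum (2% FBS) EBM, supplemented · Times – 72 h exposure, 37 °C, 5% CO2, 30 min RT equilibration · Measured by – luminescent ATP assay · Read-out – % viability relative to median vehicle-well signal on each plate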

Assay [3] in a line: H69AR cell proliferation blockers – human, duplicate replicates, primary screen (AID 580).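 Also: 100% = mean luminescence of untreated wells and 0% = no signal.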 Particulars: H69AR lung tumor cells viability, ATP luminescence, 72 h; at 10 µM; stronger effect = lower value.
The nature of assay [4]: MRP1 drug-resistance reversers in H69AR cells – cell-based, doxorubicin co-treatment, pilot screen (AID 601;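 active = viability loss from added drug above about 55%, and viability with drug at most 40%, in both replicates, limit read from the data, passing the limit was not always enough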). Particulars: CellTiter-Glo, 72 h, at 10 µM; for differential viability (reversal): stronger effect = higher value.
Assay [5] can be described thus: yeast transport mutant growth inhibition pilot in 384-well plates, post-Golgi transport modulator project (AID 636; in the data active = inhibition above about 31%). To be noted: absorbance 615 nm, about 18 h, stronger effect = higher value.
Assay [6] in a line: growth suppression of yeast trafficking mutant, preliminary HTS, modulators of trafficking downstream of Golgi apparatus project, 1536-format plate, OD 615 nm (AID 637; in the data active = inhibition above about 30%). Particulars: yeast transport mutant growth, absorbance 615 nm, 18 h; stronger effect = higher value.
Setting [7] is: H69AR cells + 2 uM doxorubicin, measured here: viability with 2 uM doxorubicin, stronger effect = lower value.
Where [8] appears, read: H69AR cells, compound alone cytotoxicity.

`O=c1c(O)c(-c2ccc(O)cc2O)oc2cc(O)cc(O)c12`: the viability in assay [1] was 94% (inactive); in assay [2], 97.5% (inactive); in assay [3], 97.4% (inactive); in assay [4] (setting [7]) it was 99.6%; in assay [4] (setting [8]), 97.4%. In assay [4] (H69AR cells + 2 uM doxorubicin), the differential viability (reversal) was -2.28% (inactive). The inhibition is -3.77% (inactive) in assay [5] and -1.33% (inactive) in assay [6].
Turning to `CN(c1ccccc1C(=O)NCC1CCCO1)S(C)(=O)=O` (stereo unspecified), the viability in assay [1] was 67% (inactive); in assay [2], 103% (inactive); in assay [3], 101% (inactive); in assay [4] (setting [7]), 90%; in assay [4] (setting [8]) it was 101%. Besides, in assay [4] (H69AR cells + 2 uM doxorubicin), the differential viability (reversal) was 11.2% (inactive). Moreover, the results for the inhibition in assay [5] and in assay [6] were -4.11% (inactive) and 2.36% (inactive), respectively.
`Cc1oc2cc3c(C(=O)OCCN(C)C)c(C)oc3cc2c1C(=O)OCCN(C)C`: the viability in assay [1] was 92.5% (inactive); in assay [2] it was 72.2% (inactive); in assay [3] it was 90.4% (inactive); in assay [4] (setting [7]), 107%; in assay [4] (setting [8]) it was 90.4%. For the same compound, in assay [4] (H69AR cells + 2 uM doxorubicin), the differential viability (reversal) is -16.8% (inactive). Moreover, the results for the inhibition in assay [5] and in assay [6] were -3.95% (inactive) and -10% (inactive), respectively.
For `Cn1nnnc1SCC1=C(C(=O)O)N2C(=O)[C@@H](NC(=O)[C@H](O)c3ccccc3)[C@H]2SC1`, the viability in assay [1] is 132% (inactive); in assay [2], 82.9% (inactive); in assay [3], 99.2% (inactive); in assay [4] (setting [7]), 96.6%; in assay [4] (setting [8]) it was 99.2%. Further, the differential viability (reversal) in assay [4] (H69AR cells + 2 uM doxorubicin) is 2.56% (inactive). Besides, the inhibition was -1.3% (inactive) in assay [5] and 0.33% (inactive) in assay [6].
Take `Cc1nc(NC(=O)c2csc3ccccc23)sc1C`: the viability is 100% (inactive) in assay [1]; 83% (inactive) in assay [2]; 78.2% (inactive) in assay [3]; 81.5% in assay [4] (setting [7]); 78.2% in assay [4] (setting [8]). In assay [4] (H69AR cells + 2 uM doxorubicin), the differential viability (reversal) was -3.3% (inactive). In addition, the inhibition was 3.84% (inactive) in assay [5] and -2.74% (inactive) in assay [6].
For the compound `O=C(O)Cc1ccc(-c2ccccc2)cc1`, the viability is 112% (inactive) in assay [1]; 84.3% (inactive) in assay [2]; 85.7% (inactive) in assay [3]; 86.4% in assay [4] (setting [7]); 85.7% in assay [4] (setting [8]). For the same compound, the differential viability (reversal) in assay [4] (H69AR cells + 2 uM doxorubicin) was -0.76% (inactive). The inhibition in assay [5] is -2.21% (inactive); in assay [6], 5.33% (inactive).
For `COc1ccccc1N(CC(=O)NC1CCCC1)C(=O)CCC(=O)Nc1cc(C)on1`, the viability is 98% (inactive) in assay [1]; 102% (inactive) in assay [2]; 85.3% (inactive) in assay [3]; 87.1% in assay [4] (setting [7]); 85.3% in assay [4] (setting [8]). In assay [4] (H69AR cells + 2 uM doxorubicin), the differential viability (reversal) is -1.76% (inactive). Besides, the inhibition in assay [5] is -2% (inactive); in assay [6], 9.82% (inactive).
With `O=C(NC1CCCCCCC1)C1CCN(c2nc3ccccc3o2)CC1`, the viability was 106% (inactive) in assay [1]; 85.7% (inactive) in assay [2]; 92.2% (inactive) in assay [3]; 94.7% in assay [4] (setting [7]); 92.2% in assay [4] (setting [8]). Moreover, the differential viability (reversal) in assay [4] (H69AR cells + 2 uM doxorubicin) is -2.57% (inactive). Also, the inhibition in assay [5] is 7.2% (inactive); in assay [6], 1.09% (inactive).
Take `CCN(CC)CCCN1C(=O)C(O)=C(C(C)=O)C1c1cccc(OC)c1` (stereo unspecified): the viability in assay [1] is 97% (inactive); in assay [2], 101% (inactive); in assay [3], 93% (inactive); in assay [4] (setting [7]), 87.3%; in assay [4] (setting [8]) it was 93%. Moreover, the differential viability (reversal) in assay [4] (H69AR cells + 2 uM doxorubicin) is 5.69% (inactive). The values for the inhibition in assay [5] and in assay [6] were -3.51% (inactive) and -2.73% (inactive), respectively.
Consider `COc1ccc(S(=O)(=O)Nc2cc(C)on2)cc1OC`, for which the viability in assay [1] was 80% (inactive); in assay [2], 97.1% (inactive); in assay [3] it was 105% (inactive); in assay [4] (setting [7]), 104%; in assay [4] (setting [8]), 105%. Further, the differential viability (reversal) in assay [4] (H69AR cells + 2 uM doxorubicin) was 1.57% (inactive). In addition, the inhibition in assay [5] was -1.1% (inactive); in assay [6], -5.81% (inactive).
Regarding `Cc1nc2sccn2c(=O)c1CCN1CCC(=C(c2ccc(F)cc2)c2ccc(F)cc2)CC1`, the viability in assay [1] is 111% (inactive); in assay [2], 11.5% (active); in assay [3], 85.7% (inactive); in assay [4] (setting [7]), 87.8%; in assay [4] (setting [8]), 85.7%. In addition, the differential viability (reversal) in assay [4] (H69AR cells + 2 uM doxorubicin) was -2.19% (inactive). In addition, the inhibition in assay [5] was 1.04% (inactive); in assay [6], 6.17% (inactive).
As to `O=C(c1ccccc1-c1nc(-c2ccccc2)no1)N1CCCC1`, the viability in assay [1] is 105% (inactive); in assay [2], 120% (inactive); in assay [3], 90.9% (inactive); in assay [4] (setting [7]), 81.6%; in assay [4] (setting [8]), 90.9%. For the same compound, in assay [4] (H69AR cells + 2 uM doxorubicin), the differential viability (reversal) is 9.27% (inactive). The results for the inhibition in assay [5] and in assay [6] were -5.07% (inactive) and -3.23% (inactive), respectively.
